This note sets out measurements from ChEMBL document CHEMBL1121598, “Acylthioxanthenes: agents which selectively reduce decerebrate rigidity in the cat” (1980).

What all share (format): functional
For assay [1], the system named is Felis catus. Put plainly: Reduction of the integrated electromyographic response by 50% in cat after intravenous administration. In a few lines:
(§1)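 Intercollicular decerebration of cats (midbrain sectioned between colliculi) under halothane, anesthesia then stopped; ≥1 h later, integrated EMG of quadriceps recorded in response to controlled stretches. Drug infused iv in saline in graded doses, stretch response repeated; dose (μmol/kg iv) reducing stretch response by 50% determined.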

The subject of assay [2] is Felis catus. Put plainly: Reduction of the integrated electromyographic response by 50% in cat after peroral administration.
In a further assay the test system is Mus musculus. The experiment in a line: Reduction of locomotor activity count to 50% of the control in mouse after oral administration. In a few lines: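 Mouse locomotor activity by Dews method, modified: drug given orally, activity measured for 5 min starting 1 h later. Dose (μmol/kg po) reducing locomotor activity count to 50% of control determined.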
Assay [3] can be described thus: Ratio of motor activity and activity A.
Assay [4] relates to Felis catus. The experiment in a line: Dose of compound to reduce the integrated electromyographic response by 50% in cat after peroral administration; Range is 5.1-12.5.
The subject of assay [5] is Felis catus. The experiment in a line: Dose of compound to reduce the integrated electromyographic response by 50% in cat after intravenous administration; value from second experiment. The method in brief:
as §1

Assay [6] has as its system Felis catus. Put plainly: Dose of compound to reduce the integrated electromyographic response by 50% in cat after peroral administration; Range is 5.5-13.7.

On to `CC(=O)c1ccc2c(c1)/C(=C\CCN(C)C)c1cc(Cl)ccc1S2` (stereo in doubt; 33) [listing 1 of 2 here], for which the “Activity A” value in the assay with Felis catus [1] stood at 0.53 µM/kg. Besides, the “Activity B” value with Felis catus [2] was above 5.4 µM/kg. In addition, in the assay with Mus musculus, the Locomotor activity was determined as 89 µM/kg.

In the case of `CCCC(=O)c1ccc2c(c1)/C(=C\C(C)CN(C)C)c1ccccc1S2` (configuration not stated), the “Activity A” value with Felis catus [1] was 1.22 µM/kg. This compound yielded a Locomotor activity in the assay with Mus musculus of 195 µM/kg. In addition, the Ratio in assay [3] came out at 160.

Take `CCCC(=O)c1ccc2c(c1)/C(=C\CCN(C)C)c1ccccc1S2`: in the assay on Felis catus [1], the “Activity A” value turned out to be 1.5 µM/kg. In addition, the “Activity B” value with Felis catus [4] worked out at 5.1 µM/kg. For the same compound, the Locomotor activity with Mus musculus is above 501 µM/kg. Also, the Ratio in assay [3] came out at 334.

With `CN(C)CC/C=C1/c2ccccc2C=Cc2ccc(Cl)cc21`, the “Activity A” value with Felis catus [1] was 4.01 µM/kg. The “Activity B” value in the assay on Felis catus [2] was above 6.1 µM/kg. In the assay with Mus musculus, this compound returned a Locomotor activity of 103 µM/kg. Moreover, in assay [3], the Ratio turned out to be 26.

Consider `CC(=O)c1ccc2c(c1)N(CCCN(C)C)c1ccccc1S2` [ACEPROMAZINE], for which the “Activity A” value in the assay with Felis catus [1] was 0.03 µM/kg. For the same compound, the “Activity B” value in the assay on Felis catus [2] was determined as 1 µM/kg. Moreover, the Locomotor activity in the assay on Mus musculus stood at 11 µM/kg. Besides, the Ratio in assay [3] amounted to 393.

As for `CC(=O)c1ccc2c(c1)C(O)(CC(C)CN(C)C)c1ccccc1S2` (configuration not stated), the “Activity A” value was 3.17 µM/kg with Felis catus [1] and above 21.18 µM/kg in the assay with Felis catus [5].

Regarding `CC(=O)c1ccc2c(c1)N(CC(C)CN(C)C)c1cc(Cl)ccc1S2` (configuration not stated), in the assay with Felis catus [1], the “Activity A” value is 0.32 µM/kg. In addition, the “Activity B” value in the assay on Felis catus [2] worked out at 1 µM/kg. In addition, in the assay with Mus musculus, the Locomotor activity turned out to be 161 µM/kg. Moreover, the Ratio in assay [3] stood at 506.

On to `CCC(=O)c1ccc2c(c1)C(=C1CCN(C)CC1)c1ccccc1S2`, for which the “Activity A” value in the assay on Felis catus [1] was determined as 0.68 µM/kg. This compound also showed a Locomotor activity in the assay on Mus musculus of 96 µM/kg. For the same compound, in assay [3], the Ratio turned out to be 141.

Consider `CCC(=O)c1ccc2c(c1)C(CCCN(C)C)c1cc(Cl)ccc1S2` (configuration not stated), for which the “Activity A” value with Felis catus [1] worked out at 6.17 µM/kg. The same compound came in with a Locomotor activity with Mus musculus of 343 µM/kg. For the same compound, the Ratio in assay [3] came out at 56.

In the case of `CC(=O)c1ccc2c(c1)/C(=C\CCN(C)C)c1cc(Cl)ccc1S2` (stereo in doubt; 32) [listing 1 of 2 here], the Ratio in assay [3] was determined as 119.

Take `CC(=O)c1ccc2c(c1)/C(=C\CCN(C)C)c1ccccc1S2`: in the assay on Felis catus [1], the “Activity A” value is 0.54 µM/kg. The “Activity B” value with Felis catus [2] is below 5.4 µM/kg. Also, in the assay with Mus musculus, the Locomotor activity came to 33 µM/kg. In assay [3], the Ratio was 60.

As to `CCC(=O)c1ccc2c(c1)/C(=C\C(C)CN1CCOCC1)c1ccccc1S2` (configuration not stated), the “Activity A” value in the assay on Felis catus [1] amounted to 6.5 µM/kg. In the assay on Mus musculus, the Locomotor activity was above 659 µM/kg. Besides, the Ratio in assay [3] is above 101.

Regarding `CCC(=O)c1ccc2c(c1)/C(=C\CCN(C)C)c1ccccc1S2` (stereo in doubt; 35) [listing 1 of 2 here], the “Activity A” value with Felis catus [1] is 0.45 µM/kg. Also, in the assay with Felis catus [2], the “Activity B” value turned out to be 1.9 µM/kg. In the assay on Mus musculus, this compound gave a Locomotor activity of 339 µM/kg.

Regarding `CCC(=O)c1ccc2c(c1)/C(=C\CCN1CCN(C)CC1)c1ccccc1S2`, in the assay with Felis catus [1], the “Activity A” value worked out at 0.67 µM/kg. The compound also had a Locomotor activity with Mus musculus of 42 µM/kg. In assay [3], the Ratio was 43.

`CCC(=O)c1ccc2c(c1)/C(=C\CCN(C)C)c1cc(Cl)ccc1S2`: the “Activity A” value in the assay with Felis catus [1] was found to be 1.08 µM/kg. Also, the “Activity B” value in the assay on Felis catus [2] was above 9.6 µM/kg. Moreover, in the assay with Mus musculus, the Locomotor activity is 695 µM/kg. For the same compound, in assay [3], the Ratio was 644.

Consider `CCC(=O)c1ccc2c(c1)C(O)(CC1CCN(C)CC1)c1ccccc1S2` (configuration not stated), for which the “Activity A” value in the assay with Felis catus [1] stood at 19.39 µM/kg. The compound further had a Locomotor activity in the assay on Mus musculus above 485 µM/kg. For the same compound, the Ratio in assay [3] is above 25.

Take `CCC(=O)c1ccc2c(c1)/C(=C\CCN(C)C)c1ccccc1S2` (stereo in doubt; 36) [listing 1 of 2 here]: the “Activity A” value with Felis catus [1] amounted to 0.15 µM/kg. Moreover, the “Activity B” value in the assay on Felis catus [2] was 1.8 µM/kg. Also, in the assay on Mus musculus, the Locomotor activity worked out at 120 µM/kg.

As for `CC(=O)c1ccc2c(c1)C(CCCN(C)C)c1ccccc1S2` (configuration not stated), in the assay on Felis catus [1], the “Activity A” value amounted to 0.9 µM/kg. Besides, the “Activity B” value in the assay with Felis catus [6] amounted to 5.5 µM/kg. This compound also gave a Locomotor activity in the assay with Mus musculus of 57 µM/kg. Moreover, the Ratio in assay [3] was found to be 63.

As to `CC(=O)c1ccc2c(c1)C(CC(C)CN(C)C)c1ccccc1S2` (configuration not stated), in the assay on Felis catus [1], the “Activity A” value is 2.08 µM/kg. Moreover, the “Activity B” value in the assay with Felis catus [2] is above 13 µM/kg. The same compound came in with a Locomotor activity with Mus musculus of 377 µM/kg. The Ratio in assay [3] worked out at 181.

With `CC(CN1c2ccccc2Sc2ccc(S(=O)(=O)N(C)C)cc21)N(C)C` (configuration not stated) [FONAZINE], the “Activity A” value in the assay on Felis catus [1] was 4.67 µM/kg. Besides, in the assay on Felis catus [2], the “Activity B” value worked out at 8.1 µM/kg. The same compound displayed a Locomotor activity with Mus musculus of 860 µM/kg. Further, in assay [3], the Ratio stood at 184.

In the case of `CC(=O)c1ccc2c(c1)/C(=C\C(C)CN(C)C)c1cc(Cl)ccc1S2` (configuration not stated), in the assay with Felis catus [1], the “Activity A” value was 1.19 µM/kg. This compound displayed a Locomotor activity in the assay with Mus musculus of 192 µM/kg. Moreover, the Ratio in assay [3] came to 161.

Turning to `CN(C)CCCN1c2ccccc2Sc2ccc(Cl)cc21` [CHLORPROMAZINE], the “Activity A” value in the assay with Felis catus [1] amounted to 0.25 µM/kg. In addition, the “Activity B” value in the assay with Felis catus [2] is 2 µM/kg. This compound displayed a Locomotor activity in the assay with Mus musculus of 39 µM/kg.

Take `CCCCC(=O)c1ccc2c(c1)/C(=C\CCN(C)C)c1ccccc1S2`: in the assay on Felis catus [1], the “Activity A” value was 1.35 µM/kg.

Regarding `CC(/C=C1/c2ccccc2Sc2ccc(C(=O)C(C)C)cc21)CN(C)C` (configuration not stated), in the assay on Felis catus [1], the “Activity A” value was found to be 0.67 µM/kg. Moreover, the Locomotor activity in the assay with Mus musculus came to 145 µM/kg. Also, in assay [3], the Ratio stood at 216.

In the case of `CC(=O)c1ccc2c(c1)/C(=C\CCN(C)C)c1cc(Cl)ccc1S2` (stereo in doubt; 32) [listing 2 of 2 here], the “Activity A” value in the assay with Felis catus [1] amounted to 0.81 µM/kg. For the same compound, the Locomotor activity in the assay with Mus musculus is 96 µM/kg.

Turning to `CCC(=O)c1ccc2c(c1)/C(=C\C(C)CN(C)C)c1cc(Cl)ccc1S2` (configuration not stated), the “Activity A” value in the assay on Felis catus [1] turned out to be 1.3 µM/kg. Further, the “Activity B” value in the assay with Felis catus [2] was above 9.3 µM/kg. Also, the Locomotor activity in the assay with Mus musculus was 534 µM/kg. In addition, in assay [3], the Ratio was found to be 411.

Regarding `CC(=O)c1ccc2c(c1)/C(=C\CCN(C)C)c1cc(Cl)ccc1S2` (stereo in doubt; 33) [listing 2 of 2 here], in assay [3], the Ratio amounted to 168.

Regarding `CCCCC(=O)c1ccc2c(c1)/C(=C\C(C)CN(C)C)c1ccccc1S2` (configuration not stated), the “Activity A” value in the assay with Felis catus [1] was found to be 3.29 µM/kg. For the same compound, the Locomotor activity with Mus musculus is 132 µM/kg. Moreover, the Ratio in assay [3] stood at 40.

In the case of `CCC(=O)c1ccc2c(c1)/C(=C\C(C)CN(C)C)c1ccccc1S2` (configuration not stated), in the assay on Felis catus [1], the “Activity A” value was determined as 0.52 µM/kg. Moreover, the “Activity B” value in the assay with Felis catus [2] is above 5.2 µM/kg. The compound further showed a Locomotor activity in the assay with Mus musculus of 261 µM/kg. Moreover, in assay [3], the Ratio turned out to be 501.

In the case of `CCC(=O)c1ccc2c(c1)/C(=C\CCN(C)C)c1ccccc1S2` (stereo in doubt; 36) [listing 2 of 2 here], the Ratio in assay [3] was 800.

Regarding `CC(=O)c1ccc2c(c1)/C(=C\C(C)CN(C)C)c1ccccc1S2` (configuration not stated), in the assay on Felis catus [1], the “Activity A” value was 1.31 µM/kg. Moreover, the Locomotor activity in the assay with Mus musculus was 94 µM/kg. For the same compound, the Ratio in assay [3] amounted to 72.

For the compound `CCCC(=O)c1ccc2c(c1)N(CC(C)CN(C)C)c1ccccc1S2` (configuration not stated), in the assay on Felis catus [1], the “Activity A” value was determined as 0.65 µM/kg. The “Activity B” value in the assay on Felis catus [2] is 1.2 µM/kg. The Locomotor activity with Mus musculus worked out at 136 µM/kg. For the same compound, in assay [3], the Ratio was determined as 209.

As to `CC(C)C(=O)c1ccc2c(c1)/C(=C\CCN(C)C)c1ccccc1S2`, in the assay with Felis catus [1], the “Activity A” value amounted to 0.4 µM/kg. Moreover, the Locomotor activity in the assay with Mus musculus worked out at 89 µM/kg. The Ratio in assay [3] came out at 218.

Regarding `CN(C)CC/C=C1/c2ccccc2Sc2ccc(Cl)cc21` [CHLORPROTHIXENE], in the assay on Felis catus [1], the “Activity A” value came out at 0.39 µM/kg. Besides, the “Activity B” value with Felis catus [2] was 2.1 µM/kg. In the assay on Mus musculus, this compound returned a Locomotor activity of 11 µM/kg. Also, the Ratio in assay [3] was determined as 28.

For the compound `CCC(=O)c1ccc2c(c1)/C(=C\C(CC)CN(C)C)c1ccccc1S2` (configuration not stated), the “Activity A” value with Felis catus [1] came to 4.14 µM/kg. Also, the Locomotor activity in the assay on Mus musculus came to 280 µM/kg. In addition, in assay [3], the Ratio was 68.

As to `CCC(=O)c1ccc2c(c1)/C(=C\CCN1CCOCC1)c1ccccc1S2`, in the assay with Felis catus [1], the “Activity A” value worked out at 0.27 µM/kg. In the assay with Mus musculus, this compound returned a Locomotor activity of 125 µM/kg. Also, the Ratio in assay [3] worked out at 463.

`CCC(=O)c1ccc2c(c1)/C(=C\CCN(C)C)c1ccccc1S2` (stereo in doubt; 35) [listing 2 of 2 here]: in assay [3], the Ratio worked out at 753.
